Results from ChEMBL document CHEMBL4020802, “Fused bi-heteroaryl substituted hydantoin compounds as TACE inhibitors” (Bioorg Med Chem Lett, 2017).

How the values were obtained:
[1] = Permeability from apical side to basolateral side in human Caco2 cells; type: ADME, cell-based; details: Caco-2, read-out: permeability
[2] = AUC in rat; type: ADME; parameters: concentration or dose not given beside the values; details: in vivo
[3] = biological target: Disintegrin and metalloproteinase domain-containing protein 17 (Homo sapiens, UniProt P78536); assay: Inhibition of catalytic domain TACE (unknown origin) by FRET assay
[4] = test system: Blood; assay: Antiinflammatory activity in human whole blood assessed as inhibition of LPS-induced TNF-alpha release preincubated for 1 hr followed by LPS addition after 3.5 hrs by ELISA method; type: functional
[5] = Clearance in rat at 3 mg/kg, iv; type: ADME, organism-based; details: in vivo
[6] = Clearance in monkey at 1 mg/kg, iv; type: ADME, organism-based, Macaca mulatta; details: rhesus monkey, in vivo
[7] = Oral bioavailability in rat at 10 mg/kg; type: ADME, organism-based; details: in vivo
Procedure, shortened: (§1)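 Oral dosing of rats, dogs and monkeys, with compounds given as Na+ or HCl salts in a 0.4% HPMC formulation. Doses were 10 mg/kg in rat, 2 or 3 mg/kg in dog, and 3 or 10 mg/kg in monkey. Plasma exposure was reported as AUC in µM·h, and oral bioavailability as F%.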

[8] = AUC in dog at 3 mg/kg, po; type: ADME, organism-based, Canis lupus familiaris; details: in vivo; procedure, shortened: as §1
[9] = AUC in monkey at 10 mg/kg, po; type: ADME, organism-based, Macaca mulatta; details: rhesus monkey, in vivo; procedure, shortened: as §1
[10] = Oral bioavailability in dog at 3 mg/kg; type: ADME, organism-based, Canis lupus familiaris; details: in vivo; procedure, shortened: as §1
[11] = Clearance in dog at 0.5 mg/kg, iv; type: ADME, organism-based, Canis lupus familiaris; details: in vivo
[12] = Oral bioavailability in monkey at 10 mg/kg; type: ADME, organism-based, Macaca mulatta; details: rhesus monkey, in vivo; procedure, shortened: as §1
[13] = AUC in rat at 10 mg/kg, po; type: ADME, organism-based; details: in vivo; procedure, shortened: as §1
[14] = AUC in monkey at 3 mg/kg, po; type: ADME, organism-based, Macaca mulatta; details: rhesus monkey, in vivo; procedure, shortened: as §1
[15] = AUC in dog at 2 mg/kg, po; type: ADME, organism-based, Canis lupus familiaris; details: in vivo; procedure, shortened: as §1
[16] = biological target: Matrix metalloproteinase-9 (Homo sapiens, UniProt P14780); assay: Inhibition of MMP9 (unknown origin)
[17] = biological target: T1, Matrilysin (Homo sapiens, UniProt P09237); assay: Inhibition of MMP7 (unknown origin)
T1 sequence (P09237 whole entry): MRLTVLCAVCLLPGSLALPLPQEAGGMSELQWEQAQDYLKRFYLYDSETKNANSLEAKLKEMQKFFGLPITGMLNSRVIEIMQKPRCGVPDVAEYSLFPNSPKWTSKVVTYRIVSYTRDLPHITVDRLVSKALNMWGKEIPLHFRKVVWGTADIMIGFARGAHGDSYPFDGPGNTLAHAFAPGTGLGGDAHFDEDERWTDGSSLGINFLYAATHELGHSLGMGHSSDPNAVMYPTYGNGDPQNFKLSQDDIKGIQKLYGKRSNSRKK

[18] = biological target: Stromelysin-1 (Homo sapiens, UniProt P08254); assay: Inhibition of MMP3 (unknown origin)
[19] = biological target: T2, Interstitial collagenase (Homo sapiens, UniProt P03956); assay: Inhibition of MMP1 (unknown origin)
T2 sequence (P03956 whole entry): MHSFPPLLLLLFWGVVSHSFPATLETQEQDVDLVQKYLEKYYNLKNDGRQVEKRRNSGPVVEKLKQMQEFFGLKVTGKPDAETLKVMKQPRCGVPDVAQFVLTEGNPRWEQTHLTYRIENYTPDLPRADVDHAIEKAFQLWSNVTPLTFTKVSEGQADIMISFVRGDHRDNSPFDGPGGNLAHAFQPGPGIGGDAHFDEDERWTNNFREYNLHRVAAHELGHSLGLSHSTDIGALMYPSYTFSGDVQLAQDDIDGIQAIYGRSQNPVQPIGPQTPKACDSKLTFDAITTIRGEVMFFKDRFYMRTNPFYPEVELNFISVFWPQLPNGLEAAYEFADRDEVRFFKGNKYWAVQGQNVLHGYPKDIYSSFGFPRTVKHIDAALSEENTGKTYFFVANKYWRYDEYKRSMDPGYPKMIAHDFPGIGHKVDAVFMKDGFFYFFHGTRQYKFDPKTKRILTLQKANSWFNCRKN

[20] = Oral bioavailability in monkey at 3 mg/kg; type: ADME, organism-based, Macaca mulatta; details: rhesus monkey, in vivo; procedure, shortened: as §1
[21] = biological target: Collagenase 3 (Homo sapiens, UniProt P45452); assay: Inhibition of MMP13 (unknown origin)
[22] = biological target: 72 kDa type IV collagenase (Homo sapiens, UniProt P08253); assay: Inhibition of MMP2 (unknown origin)
[23] = biological target: Matrix metalloproteinase-14 (Homo sapiens, UniProt P50281); assay: Inhibition of MMP14 (unknown origin)
[24] = biological target: T3, Disintegrin and metalloproteinase domain-containing protein 10 (Homo sapiens, UniProt O14672); assay: Inhibition of ADAM10 (unknown origin)
T3 sequence (O14672 whole entry): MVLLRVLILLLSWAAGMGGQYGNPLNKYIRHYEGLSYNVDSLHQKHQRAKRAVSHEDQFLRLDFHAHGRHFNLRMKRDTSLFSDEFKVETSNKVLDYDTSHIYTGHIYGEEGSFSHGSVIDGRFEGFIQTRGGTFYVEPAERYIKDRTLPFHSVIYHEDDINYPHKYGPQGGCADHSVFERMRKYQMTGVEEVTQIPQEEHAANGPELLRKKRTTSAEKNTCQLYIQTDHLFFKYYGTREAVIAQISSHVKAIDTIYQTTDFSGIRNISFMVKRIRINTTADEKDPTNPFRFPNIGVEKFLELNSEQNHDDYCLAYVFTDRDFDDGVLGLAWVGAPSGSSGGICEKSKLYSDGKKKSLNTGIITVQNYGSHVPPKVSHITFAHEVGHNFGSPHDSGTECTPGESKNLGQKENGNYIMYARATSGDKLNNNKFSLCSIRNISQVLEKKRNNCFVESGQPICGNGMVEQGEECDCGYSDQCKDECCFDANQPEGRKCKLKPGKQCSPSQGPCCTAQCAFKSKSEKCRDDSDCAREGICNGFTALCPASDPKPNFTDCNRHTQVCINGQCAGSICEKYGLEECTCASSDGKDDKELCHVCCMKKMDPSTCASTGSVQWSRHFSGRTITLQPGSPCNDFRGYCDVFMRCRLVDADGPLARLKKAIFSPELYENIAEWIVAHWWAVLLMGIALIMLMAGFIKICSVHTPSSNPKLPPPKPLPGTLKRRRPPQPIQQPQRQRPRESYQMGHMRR

Chain of Disintegrin and metalloproteinase domain-containing protein 17 (P78536 whole entry, the tested form may be a part): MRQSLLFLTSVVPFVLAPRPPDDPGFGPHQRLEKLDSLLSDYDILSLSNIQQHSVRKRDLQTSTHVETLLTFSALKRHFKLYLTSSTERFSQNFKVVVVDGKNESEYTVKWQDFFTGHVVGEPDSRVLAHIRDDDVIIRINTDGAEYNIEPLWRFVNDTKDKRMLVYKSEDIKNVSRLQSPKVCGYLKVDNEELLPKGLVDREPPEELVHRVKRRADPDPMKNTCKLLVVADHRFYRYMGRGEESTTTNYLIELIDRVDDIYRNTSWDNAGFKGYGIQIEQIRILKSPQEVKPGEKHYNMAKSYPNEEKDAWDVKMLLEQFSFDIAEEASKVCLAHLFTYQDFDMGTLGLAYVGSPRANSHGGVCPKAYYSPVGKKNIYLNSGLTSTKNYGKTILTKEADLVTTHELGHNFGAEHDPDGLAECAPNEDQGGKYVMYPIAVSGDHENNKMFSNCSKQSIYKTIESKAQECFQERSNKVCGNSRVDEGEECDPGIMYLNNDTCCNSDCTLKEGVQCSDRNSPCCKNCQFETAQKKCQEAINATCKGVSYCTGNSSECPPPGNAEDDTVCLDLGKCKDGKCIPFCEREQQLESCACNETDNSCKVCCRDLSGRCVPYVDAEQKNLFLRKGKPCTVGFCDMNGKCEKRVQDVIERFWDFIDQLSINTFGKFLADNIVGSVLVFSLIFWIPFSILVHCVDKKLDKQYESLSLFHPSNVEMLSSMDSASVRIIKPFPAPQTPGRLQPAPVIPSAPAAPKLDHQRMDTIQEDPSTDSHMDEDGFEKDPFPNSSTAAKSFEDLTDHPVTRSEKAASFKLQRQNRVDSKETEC
Chain of Matrix metalloproteinase-9 (P14780 whole entry): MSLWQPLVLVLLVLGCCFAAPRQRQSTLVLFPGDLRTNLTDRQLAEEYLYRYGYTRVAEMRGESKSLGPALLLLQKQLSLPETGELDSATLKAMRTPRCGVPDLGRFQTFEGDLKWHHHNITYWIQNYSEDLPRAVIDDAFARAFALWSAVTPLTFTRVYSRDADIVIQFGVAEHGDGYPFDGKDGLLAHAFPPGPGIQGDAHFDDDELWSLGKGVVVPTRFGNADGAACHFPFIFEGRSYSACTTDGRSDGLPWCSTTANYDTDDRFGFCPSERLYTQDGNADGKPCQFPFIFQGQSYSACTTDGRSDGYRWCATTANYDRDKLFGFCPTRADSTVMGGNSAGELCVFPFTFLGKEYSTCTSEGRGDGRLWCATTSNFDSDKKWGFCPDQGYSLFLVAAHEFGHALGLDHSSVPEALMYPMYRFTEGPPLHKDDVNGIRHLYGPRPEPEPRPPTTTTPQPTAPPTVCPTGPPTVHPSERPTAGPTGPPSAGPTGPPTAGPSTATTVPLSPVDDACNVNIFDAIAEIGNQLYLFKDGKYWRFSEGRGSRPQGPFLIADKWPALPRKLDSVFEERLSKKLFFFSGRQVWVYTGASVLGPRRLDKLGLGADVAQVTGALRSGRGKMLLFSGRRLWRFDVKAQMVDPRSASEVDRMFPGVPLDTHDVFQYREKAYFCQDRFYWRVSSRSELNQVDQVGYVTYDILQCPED
Chain of 72 kDa type IV collagenase (P08253 whole entry): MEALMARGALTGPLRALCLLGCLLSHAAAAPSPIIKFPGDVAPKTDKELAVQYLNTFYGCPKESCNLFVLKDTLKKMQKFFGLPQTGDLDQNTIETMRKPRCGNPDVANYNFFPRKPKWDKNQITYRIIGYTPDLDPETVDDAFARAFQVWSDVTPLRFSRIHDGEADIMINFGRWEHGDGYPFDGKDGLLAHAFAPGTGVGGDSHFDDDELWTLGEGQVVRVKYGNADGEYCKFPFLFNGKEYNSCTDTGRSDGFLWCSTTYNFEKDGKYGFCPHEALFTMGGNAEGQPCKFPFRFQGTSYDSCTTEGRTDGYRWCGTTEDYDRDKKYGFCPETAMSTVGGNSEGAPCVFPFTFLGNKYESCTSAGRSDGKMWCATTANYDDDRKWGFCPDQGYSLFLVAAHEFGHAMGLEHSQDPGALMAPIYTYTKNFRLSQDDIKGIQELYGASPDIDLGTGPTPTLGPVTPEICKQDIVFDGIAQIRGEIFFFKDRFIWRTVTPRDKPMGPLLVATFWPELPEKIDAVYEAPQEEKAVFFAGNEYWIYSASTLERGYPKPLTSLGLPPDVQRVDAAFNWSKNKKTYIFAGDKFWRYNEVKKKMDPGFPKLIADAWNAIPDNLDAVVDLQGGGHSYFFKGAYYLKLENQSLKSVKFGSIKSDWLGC
Chain of Stromelysin-1 (P08254 whole entry): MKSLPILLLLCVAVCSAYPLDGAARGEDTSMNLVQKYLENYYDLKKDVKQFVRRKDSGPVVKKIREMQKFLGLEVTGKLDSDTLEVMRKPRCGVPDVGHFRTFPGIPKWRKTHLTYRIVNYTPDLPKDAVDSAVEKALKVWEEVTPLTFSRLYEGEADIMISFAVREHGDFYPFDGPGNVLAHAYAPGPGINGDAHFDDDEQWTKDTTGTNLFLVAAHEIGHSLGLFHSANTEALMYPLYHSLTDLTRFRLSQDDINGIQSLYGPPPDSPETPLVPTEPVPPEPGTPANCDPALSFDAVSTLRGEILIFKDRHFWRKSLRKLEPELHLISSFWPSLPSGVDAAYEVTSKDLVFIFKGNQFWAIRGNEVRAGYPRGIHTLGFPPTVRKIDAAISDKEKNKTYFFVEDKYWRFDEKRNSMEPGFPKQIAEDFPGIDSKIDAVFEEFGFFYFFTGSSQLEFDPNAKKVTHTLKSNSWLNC

Compound | AUC [2] [µM·h] | Ki [3] [nM] | IC50 [4] [nM] | other results
COc1ccc2c(c1)C(=O)N(C[C@@]1(C#Cc3cccnc3)NC(=O)NC1=O)C2 | – | – | – | Papp A→B [1]: 1.6 ×10⁻⁶ cm/s
COc1ccc2c(c1)C(=O)N(C[C@@]1(c3cc4nc(N(c5cn[nH]c5)C5CCN(C)CC5)ccc4o3)NC(=O)NC1=O)C2 | 0.06 | 1 | – | Papp A→B [1]: 0.1 ×10⁻⁶ cm/s
COc1ccc2c(c1F)C(=O)N(C[C@@]1(c3cc4nc(N5CCC(N(C)C)CC5)ccc4o3)NC(=O)NC1=O)C2 | 0.04 | – | 76 | –
COc1ccc2c(c1)C(=O)N(C[C@@]1(c3cn4ccccc4n3)NC(=O)NC1=O)C2 | – | 1.4 | 1480 | –
COc1ccc2c(c1F)C(=O)N(C[C@@]1(c3cc4cnc(C)cc4o3)NC(=O)NC1=O)C2 | 26.3 | 0.4 | 210 | AUC [14]: 1.5 µM·h; AUC [15]: 13.5 µM·h; bioavailability [7]: 11%; AUC [13]: 13.4 µM·h
COc1ccc2c(c1)C(=O)N(C[C@@]1(c3cc4ncccc4[nH]3)NC(=O)NC1=O)C2 | – | 3.6 | 2970 | –
COc1ccc2c(c1)C(=O)N(C[C@@]1(c3cc4nc(N(c5cn[nH]c5)C5CCNCC5)ccc4o3)NC(=O)NC1=O)C2 | – | 0.4 | 93 | Papp A→B [1]: 0.22 ×10⁻⁶ cm/s
COc1ccc2c(c1F)C(=O)N(C[C@@]1(c3cc4nc(N5CC(=O)NC5=O)c(F)cc4o3)NC(=O)NC1=O)C2 | 3.2 | 0.4 | – | –
COc1ccc2c(c1)C(=O)N(C[C@@]1(c3cn4ccsc4n3)NC(=O)NC1=O)C2 | 2.2 | 1.3 | 540 | –
COc1ccc2c(c1)C(=O)N(C[C@@]1(c3cn4cccnc4n3)NC(=O)NC1=O)C2 | 3.2 | 1.9 | 710 | –
COc1ccc2c(c1F)C(=O)N(C[C@@]1(c3cc4nc(N5CCNC(=O)C5)ccc4o3)NC(=O)NC1=O)C2 | 0.1 | 0.6 | – | –
COc1ccc2c(c1F)C(=O)N(C[C@@]1(c3cc4nc(C)c(-c5ccc(N)nc5)cc4o3)NC(=O)NC1=O)C2 | – | – | 308 | –
COc1ccc2c(c1)C(=O)N(C[C@@]1(c3cc4nc(-c5cn[nH]c5)ccc4o3)NC(=O)NC1=O)C2 | 0.1 | 0.5 | 99 | –

Second part, led by results:

AUC [2] [µM·h] | Ki [3] [nM] | IC50 [4] [nM] | Compound | other results
19.1 | 0.4 | 350 | COc1ccc2c(c1)C(=O)N(C[C@@]1(c3cc4cnc(C)cc4o3)NC(=O)NC1=O)C2 | Papp A→B [1]: 2.05 ×10⁻⁶ cm/s
27 | 0.5 | 290 | COc1ccc2c(c1)C(=O)N(C[C@@]1(c3cc4ncccc4o3)NC(=O)NC1=O)C2 | clearance [5]: 15 mL/min/kg; Papp A→B [1]: 1.2 ×10⁻⁶ cm/s; clearance [6]: 11 mL/min/kg; bioavailability [7]: 35%; AUC [8]: 41 µM·h; AUC [9]: 22 µM·h; bioavailability [10]: 82%; clearance [11]: 3 mL/min/kg; bioavailability [12]: 46%; AUC [13]: 10 µM·h
0.1 | 0.4 | 310 | COc1ccc2c(c1)C(=O)N(C[C@@]1(c3cc4cncc(N)c4o3)NC(=O)NC1=O)C2 | –
34 | 0.7 | 590 | COc1ccc2c(c1)C(=O)N(C[C@@]1(c3cc4cccnc4o3)NC(=O)NC1=O)C2 | –
19.3 | 0.5 | 1620 | COc1ccc2c(c1)C(=O)N(C[C@@]1(c3cc4cnc(C(F)(F)F)cc4o3)NC(=O)NC1=O)C2 | –
4.2 | 0.5 | 680 | COc1ccc2c(c1)C(=O)N(C[C@@]1(c3cc4c(C)nc(C)cc4o3)NC(=O)NC1=O)C2 | –
21 | 0.4 | 1370 | COc1ccc2c(c1)C(=O)N(C[C@@]1(c3cc4nc(-n5cccn5)ccc4o3)NC(=O)NC1=O)C2 | –
0.5 | 0.7 | 1240 | COc1ccc2c(c1)C(=O)N(C[C@@]1(c3cc4c(C#N)nccc4o3)NC(=O)NC1=O)C2 | –
2.2 | 1.6 | 770 | COc1ccc2c(c1)C(=O)N(C[C@@]1(c3cc4cncnc4o3)NC(=O)NC1=O)C2 | –
– | 0.9 | – | CNC(=O)c1cnc2cc([C@]3(CN4Cc5ccc(OC)cc5C4=O)NC(=O)NC3=O)oc2c1 | –
– | 0.2 | 150 | COc1ccc2c(c1)C(=O)N(C[C@@]1(c3cc4c(-c5cn[nH]c5)nccc4o3)NC(=O)NC1=O)C2 | –
0.4 | 0.5 | 187 | COc1ccc2c(c1)C(=O)N(C[C@@]1(c3cc4nc(N)ccc4o3)NC(=O)NC1=O)C2 | –
1.2 | 1.8 | 210 | COc1ccc2c(c1)C(=O)N(C[C@@]1(c3cc4cnc(N5CCNC5=O)cc4o3)NC(=O)NC1=O)C2 | –
8.7 | 0.5 | 760 | COc1ccc2c(c1)C(=O)N(C[C@@]1(c3cc4cncc(C)c4o3)NC(=O)NC1=O)C2 | –
0.2 | 0.3 | 2310 | COc1ccc2c(c1)C(=O)N(C[C@@]1(c3cc4ccccc4o3)NC(=O)NC1=O)C2 | –
13 | 0.7 | 270 | COc1ccc2c(c1)C(=O)N(C[C@@]1(c3cc4cnccc4o3)NC(=O)NC1=O)C2 | IC50 [16]: 1760 nM; IC50 [17]: > 40000 nM; clearance [5]: 23 mL/min/kg; Papp A→B [1]: 1.5 ×10⁻⁶ cm/s; IC50 [18]: 5500 nM; IC50 [19]: 4710 nM; bioavailability [20]: 19%; clearance [6]: 7 mL/min/kg; IC50 [21]: 684 nM; AUC [14]: 10 µM·h; IC50 [22]: 533 nM; bioavailability [7]: 58%; AUC [8]: 52 µM·h; IC50 [23]: 239 nM; bioavailability [10]: 98%; clearance [11]: 3 mL/min/kg; AUC [13]: 11 µM·h; Ki [24]: 144 nM
2.7 | 2 | 1090 | COc1ccc2c(c1)C(=O)N(C[C@@]1(c3cc4cncc(F)c4o3)NC(=O)NC1=O)C2 | –
– | 0.2 | 250 | COc1ccc2c(c1)C(=O)N(C[C@@]1(c3cc4c(O)nccc4o3)NC(=O)NC1=O)C2 | –
– | 2.5 | 230 | COc1ccc2c(c1)C(=O)N(C[C@@]1(c3cc4c(N5CCNCC5)nccc4o3)NC(=O)NC1=O)C2 | –
– | 0.4 | 1070 | COc1ccc2c(c1)C(=O)N(C[C@@]1(c3cc4c(C(F)(F)F)nccc4o3)NC(=O)NC1=O)C2 | –
